Experimental data reported in ChEMBL document CHEMBL1759915, “Synthesis and anticancer effects of some novel pyrazolo[3,4-d]pyrimidine derivatives by generating reactive oxygen species in human breast adenocarcinoma cells” (Eur J Med Chem, 2011).
Converted amounts (≈) assume the structure as drawn.

Assays:
MCF7 [1] = test: Effect on glutathione level in human MCF7 cells assessed per mg protein at 2 ug/ml by Ellman method after 24 hrs (reference value: 39.82 +/- 4.20 nmol/mg of protein); type: functional
MCF7 [2] = test: Effect on glutathione peroxidase level in human MCF7 cells assessed per mg protein at 2 ug/ml after 24 hrs (reference value: 11.20 +/- 1.36 U/mg of protein); type: functional
MCF7 [3] = test: Effect on glutathione level in human MCF7 cells assessed per mg protein at 10 ug/ml by Ellman method after 24 hrs (reference value: 39.82 +/- 4.20 nmol/mg of protein); type: functional
MCF7 [4] = test: Increase in hydrogen peroxide level in human MCF7 cells; type: functional, cell-based
MCF7 [5] = test: Effect on CAT level in human MCF7 cells assessed per mg protein at 2 ug/ml after 24 hrs (reference value: 7.90+/- 0.67 U/mg of protein); type: functional
MCF7 [6] = test: Effect on CAT level in human MCF7 cells assessed per mg protein at 5 ug/ml after 24 hrs (reference value: 7.90+/- 0.67 U/mg of protein); type: functional
MCF7 [7] = test: Decrease in CAT level in human MCF7 cells; type: functional, cell-based
MCF7 [8] = test: Effect on RNA level in human MCF7 cells assessed per 10 '6 cells at 20 ug/ml after 24 hrs (reference value: 11.50 +/- 0.70 ug/10^6 cells); type: functional
Procedure, shortened: (§1)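 After 24 h exposure of MCF-7 cells to compound at 2, 5, 10 or 20 µg/ml at 37 °C, nucleic acids were precipitated from cell homogenates. DNA was extracted and assayed by the Zhou et al. method, and RNA by a kit-derived procedure. Results given per 10⁶ cells as means ± S.E. of four experiments versus untreated control.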

MCF7 [9] = test: Effect on glutathione level in human MCF7 cells assessed per mg protein at 20 ug/ml by Ellman method after 24 hrs (reference value: 39.82 +/- 4.20 nmol/mg of protein); type: functional
MCF7 [10] = test: Decrease in glutathione level in human MCF7 cells; type: functional, cell-based
MCF7 [11] = test: Effect on hydrogen peroxide level in human MCF7 cells assessed per mg protein at 20 ug/ml by Wolf's method after 24 hrs (reference value: 12.50 +/- 1.54 nmol/mg of protein); type: functional
MCF7 [12] = test: Effect on DNA level in human MCF7 cells assessed per 10 '6 cells at 2 ug/ml after 24 hrs (reference value: 6.80 +/- 0.70 ug/10^6 cells); type: functional; procedure, shortened: as §1
MCF7 [13] = test: Effect on RNA level in human MCF7 cells assessed per 10 '6 cells at 10 ug/ml after 24 hrs (reference value: 11.50 +/- 0.70 ug/10^6 cells); type: functional; procedure, shortened: as §1
MCF7 [14] = test: Effect on SOD level in human MCF7 cells assessed per mg protein at 5 ug/ml after 24 hrs (reference value: 27.61+/- 3.72 U/mg of protein); type: functional
MCF7 [15] = test: Effect on DNA level in human MCF7 cells assessed per 10 '6 cells at 10 ug/ml after 24 hrs (reference value: 6.80 +/- 0.70 ug/10^6 cells); type: functional; procedure, shortened: as §1
MCF7 [16] = test: Decrease in DNA level in human MCF7 cells assessed per 10 '6 cells after 24 hrs relative to control; type: functional, cell-based; procedure, shortened: as §1
MCF7 [17] = test: Effect on glutathione peroxidase level in human MCF7 cells assessed per mg protein at 10 ug/ml after 24 hrs (reference value: 11.20 +/- 1.36 U/mg of protein); type: functional
MCF7 [18] = test: Effect on CAT level in human MCF7 cells assessed per mg protein at 20 ug/ml after 24 hrs (reference value: 7.90+/- 0.67 U/mg of protein); type: functional
MCF7 [19] = test: Effect on glutathione peroxidase level in human MCF7 cells assessed per mg protein at 20 ug/ml after 24 hrs (reference value: 11.20 +/- 1.36 U/mg of protein); type: functional
MCF7 [20] = test: Increase in SOD level in human MCF7 cells; type: functional, cell-based
MCF7 [21] = test: Effect on glutathione level in human MCF7 cells assessed per mg protein at 5 ug/ml by Ellman method after 24 hrs (reference value: 39.82 +/- 4.20 nmol/mg of protein); type: functional
MCF7 [22] = test: Effect on SOD level in human MCF7 cells assessed per mg protein at 10 ug/ml after 24 hrs (reference value: 27.61+/- 3.72 U/mg of protein); type: functional
MCF7 [23] = test: Effect on hydrogen peroxide level in human MCF7 cells assessed per mg protein at 5 ug/ml by Wolf's method after 24 hrs (reference value: 12.50 +/- 1.54 nmol/mg of protein); type: functional
MCF7 [24] = test: Effect on CAT level in human MCF7 cells assessed per mg protein at 10 ug/ml after 24 hrs (reference value: 7.90+/- 0.67 U/mg of protein); type: functional
MCF7 [25] = test: Effect on glutathione peroxidase level in human MCF7 cells assessed per mg protein at 5 ug/ml after 24 hrs (reference value: 11.20 +/- 1.36 U/mg of protein); type: functional
MCF7 [26] = test: Effect on DNA level in human MCF7 cells assessed per 10 '6 cells at 5 ug/ml after 24 hrs (reference value: 6.80 +/- 0.70 ug/10^6 cells); type: functional; procedure, shortened: as §1
MCF7 [27] = test: Decrease in glutathione peroxidase level in human MCF7 cells; type: functional, cell-based
MCF7 [28] = test: Antiproliferative activity against human MCF7 cells after 24 hrs by MTT assay; type: functional, cell-based
Procedure, shortened: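 MCF-7 cells (DMEM, 10% heat-inactivated FCS, penicillin/streptomycin, 37 °C, 5% CO2) plated at 0.65 × 10⁵ cells/well and given 24 h to attach. Exposed to compound or cisplatin at 2, 5, 10 or 20 µg/ml for 24 h at 37 °C. MTT added for 4 h, formazan dissolved in DMSO, absorbance read at 570 nm. Viability taken relative to untreated cells and IC50 derived.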

MCF7 [29] = test: Decrease in RNA level in human MCF7 cells assessed per 10 '6 cells after 24 hrs relative to control; type: functional, cell-based; procedure, shortened: as §1
MCF7 [30] = test: Effect on RNA level in human MCF7 cells assessed per 10 '6 cells at 2 ug/ml after 24 hrs (reference value: 11.50 +/- 0.70 ug/10^6 cells); type: functional; procedure, shortened: as §1
MCF7 [31] = test: Effect on RNA level in human MCF7 cells assessed per 10 '6 cells at 5 ug/ml after 24 hrs (reference value: 11.50 +/- 0.70 ug/10^6 cells); type: functional; procedure, shortened: as §1
MCF7 [32] = test: Effect on hydrogen peroxide level in human MCF7 cells assessed per mg protein at 10 ug/ml by Wolf's method after 24 hrs (reference value: 12.50 +/- 1.54 nmol/mg of protein); type: functional
MCF7 [33] = test: Effect on SOD level in human MCF7 cells assessed per mg protein at 2 ug/ml after 24 hrs (reference value: 27.61+/- 3.72 U/mg of protein); type: functional
MCF7 [34] = test: Effect on DNA level in human MCF7 cells assessed per 10 '6 cells at 20 ug/ml after 24 hrs (reference value: 6.80 +/- 0.70 ug/10^6 cells); type: functional; procedure, shortened: as §1
MCF7 [35] = test: Effect on SOD level in human MCF7 cells assessed per mg protein at 20 ug/ml after 24 hrs (reference value: 27.61+/- 3.72 U/mg of protein); type: functional
MCF7 [36] = test: Effect on hydrogen peroxide level in human MCF7 cells assessed per mg protein at 2 ug/ml by Wolf's method after 24 hrs (reference value: 12.50 +/- 1.54 nmol/mg of protein); type: functional

## Cc1nc(-n2ncc3c(S[C@@H]4O[C@H](CO)[C@@H](O)[C@H]4O)ncnc32)c2c3c(sc2n1)CCc1ccccc1-3
MCF7 [1]
  Activity: 43.35 nmol
MCF7 [2]
  Activity: 9 U/mg protein
MCF7 [3]
  Activity: 33.11 nmol
MCF7 [4]
  Activity: Dose-dependent effect
MCF7 [5]
  Activity: 6.85 U/mg protein
MCF7 [6]
  Activity: 6 U/mg protein
MCF7 [7]
  Activity: Dose-dependent effect
MCF7 [8]
  Activity: 7.22 µg/10^6 cells
MCF7 [9]
  Activity: 30 nmol
MCF7 [10]
  Activity: Dose-dependent effect
MCF7 [11]
  Activity: 40.33 nmol
MCF7 [12]
  Activity: 5.35 µg/10^6 cells
MCF7 [13]
  Activity: 7.7 µg/10^6 cells
MCF7 [14]
  Activity: 80.2 U/mg protein
MCF7 [15]
  Activity: 4.86 µg/10^6 cells
MCF7 [16]
  Activity: Dose-dependent effect
MCF7 [17]
  Activity: 6 U/mg protein
MCF7 [18]
  Activity: 5.35 U/mg protein
MCF7 [19]
  Activity: 5.4 U/mg protein
MCF7 [20]
  Activity: Dose-dependent effect
MCF7 [21]
  Activity: 40.12 nmol
MCF7 [22]
  Activity: 110 U/mg protein
MCF7 [23]
  Activity: 28.45 nmol
MCF7 [24]
  Activity: 5.7 U/mg protein
MCF7 [25]
  Activity: 6.6 U/mg protein
MCF7 [26]
  Activity: 5.16 µg/10^6 cells
MCF7 [27]
  Activity: Dose-dependent effect
MCF7 [28]
  Activity: Dose-dependent effect
MCF7 [28]; MCF7, 24 h
  IC50: 9.4 µg/mL (≈ 17.6 µM)
MCF7 [29]
  Activity: Dose-dependent effect
MCF7 [30]
  Activity: 9.5 µg/10^6 cells
MCF7 [31]
  Activity: 8.9 µg/10^6 cells
MCF7 [32]
  Activity: 35.85 nmol
MCF7 [33]
  Activity: 70.4 U/mg protein
MCF7 [34]
  Activity: 4.45 µg/10^6 cells
MCF7 [35]
  Activity: 161 U/mg protein
MCF7 [36]
  Activity: 21.23 nmol
